The results in this text go back to ChEMBL document CHEMBL1687765, “NagZ inactivation prevents and reverts beta-lactam resistance, driven by AmpD and PBP 4 mutations, in Pseudomonas aeruginosa” (2010).

Values after ≈ are worked out from the molar mass of the structure shown.

What all share (type): functional
For test [1], the system named is Pseudomonas aeruginosa. In words: Antimicrobial activity against Pseudomonas aeruginosa PAO1 by Etest method. The gist of the method: (§1)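 MICs read from Etest strips on Mueller-Hinton agar per manufacturer's instructions; agents ceftazidime, cefepime, aztreonam, piperacillin, piperacillin-tazobactam, imipenem and meropenem.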
The test system of test [2] is Pseudomonas aeruginosa. In words: Antimicrobial activity against nagZ::lox gene-deficient Pseudomonas aeruginosa PAO1 by Etest method. Put shortly: as §1
In test [3] the test system is Pseudomonas aeruginosa. In words: Antimicrobial activity against ampD::lox gene-deficient Pseudomonas aeruginosa PAO1 by Etest method. The gist of the method:
as §1

Test [4] relates to Pseudomonas aeruginosa. As to the kind of experiment: Antimicrobial activity against ampD::lox and nagZ::lox gene-deficient Pseudomonas aeruginosa PAO1 by Etest method. The gist of the method: as §1
Test [5] deals with Pseudomonas aeruginosa. In words: Antimicrobial activity against dacB::lox gene-deficient Pseudomonas aeruginosa PAO1 by Etest method. The gist of the method: as §1
Test [6] has as its system Pseudomonas aeruginosa. In words: Antimicrobial activity against ampD::lox gene-deficient Pseudomonas aeruginosa PAO1 harboring dacB gene by Etest method. The gist of the method: as §1
For test [7], the system named is Pseudomonas aeruginosa. As to the kind of experiment: Antimicrobial activity against ampD::lox and nagZ::lox gene-deficient Pseudomonas aeruginosa PAO1 harboring dacB gene by Etest method. The gist of the method: as §1
The test system of test [8] is Pseudomonas aeruginosa. As to the kind of experiment: Antimicrobial activity against ampD::lox, ampDh2::lox and ampDh3::lox gene-deficient Pseudomonas aeruginosa PAO1 by Etest method. Put shortly: (§2)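 Etest strips on Mueller-Hinton agar, read per manufacturer's recommendations; P. aeruginosa PAO1 triple mutant deficient in ampD, ampDh2 and ampDh3 (lox deletions). Agents tested by Etest: ceftazidime, cefepime, aztreonam, piperacillin, piperacillin-tazobactam, imipenem, meropenem.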

In test [9] the test system is Pseudomonas aeruginosa. In words: Antimicrobial activity against ampD::lox, ampDh2::lox,ampDh3::lox and nagZ::lox gene-deficient Pseudomonas aeruginosa PAO1 by Etest method. Put shortly: as §1
Test [10] relates to Pseudomonas aeruginosa. In words: Antimicrobial activity against ampR::lox gene-deficient Pseudomonas aeruginosa PAO1 by Etest method. The gist of the method:
as §1

Test [11] relates to Pseudomonas aeruginosa. In words: Antimicrobial activity against ampC::lox gene-deficient Pseudomonas aeruginosa PAO1 by Etest method. The gist of the method:
as §1

Test [12] has as its system Pseudomonas aeruginosa. In words: Antimicrobial activity against dacB::lox and nagZ::lox gene-deficient Pseudomonas aeruginosa PAO1 by Etest method. The gist of the method:
as §1

The subject of test [13] is Pseudomonas aeruginosa. In words: Antimicrobial activity against Pseudomonas aeruginosa PAO1 by broth microdilution method. The gist of the method:
(§3)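 Broth microdilution MICs of ceftazidime, aztreonam and piperacillin in 100 μl cation-adjusted Mueller-Hinton broth, with or without NagZ inhibitor PUGNAc at 0.5 mM or 5 mM; measurements in triplicate.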

Test [14] concerns Pseudomonas aeruginosa. In words: Antimicrobial activity against ampD::lox gene-deficient Pseudomonas aeruginosa PAO1 by broth microdilution method. Put shortly: as §3
In test [15] the test system is Pseudomonas aeruginosa. As to the kind of experiment: Antimicrobial activity against dacB::lox gene-deficient Pseudomonas aeruginosa PAO1 by broth microdilution method. The gist of the method:
as §3

Test [16] deals with Pseudomonas aeruginosa. In words: Antimicrobial activity against ampD::lox gene-deficient Pseudomonas aeruginosa PAO1 harboring dacB gene by broth microdilution method. The gist of the method: as §3
For test [17], the system named is Pseudomonas aeruginosa. In words: Antimicrobial activity against Pseudomonas aeruginosa PAO1 by broth microdilution method in presence of 0.5 mM NagZ inhibitor PUGNAc. Put shortly:
as §3

Test [18] relates to Pseudomonas aeruginosa. As to the kind of experiment: Antimicrobial activity against ampD::lox gene-deficient Pseudomonas aeruginosa PAO1 by broth microdilution method in presence of 0.5 mM NagZ inhibitor PUGNAc. The gist of the method:
as §3

Test [19] relates to Pseudomonas aeruginosa. In words: Antimicrobial activity against dacB::lox gene-deficient Pseudomonas aeruginosa PAO1 by broth microdilution method in presence of 0.5 mM NagZ inhibitor PUGNAc. The gist of the method:
as §3

Test [20] deals with Pseudomonas aeruginosa. In words: Antimicrobial activity against ampD::lox gene-deficient Pseudomonas aeruginosa PAO1 harboring dacB gene by broth microdilution method in presence of 0.5 mM NagZ inhibitor PUGNAc. Put shortly: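 MICs of ceftazidime, aztreonam and piperacillin determined by broth microdilution in cation-adjusted Mueller-Hinton broth, with 0.5 mM of the N-acetyl-β-glucosaminidase (NagZ) inhibitor PUGNAc added alongside the β-lactam and untreated controls run in parallel; all measurements performed in triplicate.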

Test [21] deals with Pseudomonas aeruginosa. In words: Antimicrobial activity against Pseudomonas aeruginosa PAO1 by broth microdilution method in presence of 5 mM NagZ inhibitor PUGNAc. The gist of the method: as §3
The subject of test [22] is Pseudomonas aeruginosa. As to the kind of experiment: Antimicrobial activity against ampD::lox gene-deficient Pseudomonas aeruginosa PAO1 by broth microdilution method in presence of 5 mM NagZ inhibitor PUGNAc. Put shortly:
as §3

For test [23], the system named is Pseudomonas aeruginosa. As to the kind of experiment: Antimicrobial activity against dacB::lox gene-deficient Pseudomonas aeruginosa PAO1 by broth microdilution method in presence of 5 mM NagZ inhibitor PUGNAc. Put shortly: as §3
For test [24], the system named is Pseudomonas aeruginosa. In words: Antimicrobial activity against ampD::lox gene-deficient Pseudomonas aeruginosa PAO1 harboring dacB gene by broth microdilution method in presence of 5 mM NagZ inhibitor PUGNAc. The gist of the method: as §3
Test [25] concerns Pseudomonas aeruginosa. In words: Antimicrobial activity against Pseudomonas aeruginosa PAO1 by Etest method in presence of beta-lactamase inhibitor Tazobactam. Put shortly:
as §1

The subject of test [26] is Pseudomonas aeruginosa. In words: Antimicrobial activity against nagZ::lox gene-deficient Pseudomonas aeruginosa PAO1 by Etest method in presence of beta-lactamase inhibitor Tazobactam. Put shortly: as §1
In test [27] the test system is Pseudomonas aeruginosa. As to the kind of experiment: Antimicrobial activity against ampD::lox gene-deficient Pseudomonas aeruginosa PAO1 by Etest method in presence of beta-lactamase inhibitor Tazobactam. The gist of the method:
as §1

The subject of test [28] is Pseudomonas aeruginosa. In words: Antimicrobial activity against ampD::lox and nagZ::lox gene-deficient Pseudomonas aeruginosa PAO1 by Etest method in presence of beta-lactamase inhibitor Tazobactam. Put shortly: (§4)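 MICs on Mueller-Hinton agar by Etest strips (piperacillin-tazobactam among the agents tested), per manufacturer's instructions.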
Test [29] has as its system Pseudomonas aeruginosa. In words: Antimicrobial activity against dacB::lox gene-deficient Pseudomonas aeruginosa PAO1 by Etest method in presence of beta-lactamase inhibitor Tazobactam. The gist of the method: as §1
In test [30] the test system is Pseudomonas aeruginosa. As to the kind of experiment: Antimicrobial activity against dacB::lox and nagZ::lox gene-deficient Pseudomonas aeruginosa PAO1 by Etest method in presence of beta-lactamase inhibitor Tazobactam. The gist of the method: as §4
Test [31] has as its system Pseudomonas aeruginosa. In words: Antimicrobial activity against ampD::lox and nagZ::lox gene-deficient Pseudomonas aeruginosa PAO1 harboring dacB gene by Etest method in presence of beta-lactamase inhibitor Tazobactam. Put shortly:
as §1

Test [32] deals with Pseudomonas aeruginosa. In words: Antimicrobial activity against ampD::lox, ampDh2::lox and ampDh3::lox gene-deficient Pseudomonas aeruginosa PAO1 by Etest method in presence of beta-lactamase inhibitor Tazobactam. Put shortly: as §2
Test [33] deals with Pseudomonas aeruginosa. As to the kind of experiment: Antimicrobial activity against ampD::lox, ampDh2::lox,ampDh3::lox and nagZ::lox gene-deficient Pseudomonas aeruginosa PAO1 by Etest method in presence of beta-lactamase inhibitor Tazobactam. The gist of the method: as §4
In test [34] the test system is Pseudomonas aeruginosa. As to the kind of experiment: Antimicrobial activity against ampR::lox gene-deficient Pseudomonas aeruginosa PAO1 by Etest method in presence of beta-lactamase inhibitor Tazobactam. The gist of the method:
as §1

For test [35], the system named is Pseudomonas aeruginosa. In words: Antimicrobial activity against ampC::lox gene-deficient Pseudomonas aeruginosa PAO1 by Etest method in presence of beta-lactamase inhibitor Tazobactam. Put shortly: as §1

For the compound `C[C@@H](O)[C@H]1C(=O)N2C(C(=O)O)=C(SCCNC=N)C[C@H]12` [IMIPENEM ANHYDROUS], the minimal inhibitory concentration (MIC) against Pseudomonas aeruginosa [1] came to 2 µg/mL (≈ 6.68 µM); in the test on Pseudomonas aeruginosa [2], 1 µg/mL (≈ 3.34 µM); in the test on Pseudomonas aeruginosa [3], 2 µg/mL (≈ 6.68 µM); against Pseudomonas aeruginosa [4] it was 1 µg/mL (≈ 3.34 µM); with Pseudomonas aeruginosa [5], 2 µg/mL (≈ 6.68 µM); in the test on Pseudomonas aeruginosa [6], 2 µg/mL (≈ 6.68 µM). Further, the minimum inhibitory concentration (MIC) against Pseudomonas aeruginosa [7] was found to be 1 µg/mL (≈ 3.34 µM); against Pseudomonas aeruginosa [8], 2 µg/mL (≈ 6.68 µM); against Pseudomonas aeruginosa [9], 1.5 µg/mL (≈ 5.01 µM); in the test with Pseudomonas aeruginosa [10] it was 0.5 µg/mL (≈ 1.67 µM); with Pseudomonas aeruginosa [11], 0.5 µg/mL (≈ 1.67 µM).
For `C[C@@H](O)[C@H]1C(=O)N2C(C(=O)O)=C(S[C@@H]3CN[C@H](C(=O)N(C)C)C3)[C@H](C)[C@H]12` [MEROPENEM], the MIC in the test with Pseudomonas aeruginosa [1] amounted to 0.38 µg/mL (≈ 0.991 µM); in the test on Pseudomonas aeruginosa [2] it was 0.38 µg/mL (≈ 0.991 µM); with Pseudomonas aeruginosa [3], 1 µg/mL (≈ 2.61 µM); with Pseudomonas aeruginosa [4] it was 0.5 µg/mL (≈ 1.3 µM); in the test with Pseudomonas aeruginosa [5] it was 0.5 µg/mL (≈ 1.3 µM); against Pseudomonas aeruginosa [12], 0.38 µg/mL (≈ 0.991 µM). Besides, the minimal inhibitory concentration (MIC) came out at 1.5 µg/mL (≈ 3.91 µM) in the test on Pseudomonas aeruginosa [6]; 0.5 µg/mL (≈ 1.3 µM) with Pseudomonas aeruginosa [7]; 1 µg/mL (≈ 2.61 µM) in the test with Pseudomonas aeruginosa [8]; 1 µg/mL (≈ 2.61 µM) against Pseudomonas aeruginosa [9]; 0.25 µg/mL (≈ 0.652 µM) in the test with Pseudomonas aeruginosa [10]; 0.25 µg/mL (≈ 0.652 µM) against Pseudomonas aeruginosa [11].
As for `CCN1CCN(C(=O)N[C@@H](C(=O)N[C@@H]2C(=O)N3[C@@H]2SC(C)(C)[C@@H]3C(=O)O)c2ccccc2)C(=O)C1=O` [PIPERACILLIN], the MIC against Pseudomonas aeruginosa [13] is 4 µg/mL (≈ 7.73 µM); in the test with Pseudomonas aeruginosa [14], 48 µg/mL (≈ 92.7 µM); in the test on Pseudomonas aeruginosa [15], 64 µg/mL (≈ 124 µM); with Pseudomonas aeruginosa [16], 384 µg/mL (≈ 742 µM); in the test on Pseudomonas aeruginosa [17], 4 µg/mL; in the test on Pseudomonas aeruginosa [18] it was 24 µg/mL. The minimum inhibitory concentration (MIC) was 32 µg/mL in the test on Pseudomonas aeruginosa [19]; 256 µg/mL with Pseudomonas aeruginosa [20]; 4 µg/mL in the test with Pseudomonas aeruginosa [21]; 24 µg/mL in the test on Pseudomonas aeruginosa [22]; 24 µg/mL in the test on Pseudomonas aeruginosa [23]; 256 µg/mL in the test on Pseudomonas aeruginosa [24]. Besides, the MIC came to 2 µg/mL in the test on Pseudomonas aeruginosa [25]; 2 µg/mL with Pseudomonas aeruginosa [26]; 32 µg/mL with Pseudomonas aeruginosa [27]; 3 µg/mL in the test on Pseudomonas aeruginosa [28]; 64 µg/mL in the test on Pseudomonas aeruginosa [29]; 3 µg/mL with Pseudomonas aeruginosa [30]. Besides, the minimal inhibitory concentration (MIC) in the test on Pseudomonas aeruginosa [31] is 16 µg/mL; in the test with Pseudomonas aeruginosa [32] it was > 256 µg/mL; with Pseudomonas aeruginosa [33] it was 8 µg/mL; in the test with Pseudomonas aeruginosa [34], 4 µg/mL; in the test on Pseudomonas aeruginosa [35], 2 µg/mL.
